What was measured:
Histamine H3 receptor [1] = biological target: T1, Histamine H3 receptor (Homo sapiens, UniProt Q9Y5N1); assay: In vitro binding affinity for human Histamine H3 receptor by displacing N-[3H]-methylhistamine in SK-N-MC cells was determined; type: cell-based
How it was run: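 Cloned human H3 receptor stably expressed in SK-N-MC cells; binding run per an earlier published procedure.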

Histamine H3 receptor [2] = biological target: T1, Histamine H3 receptor; assay: Histamine-induced inhibition of forskolin- stimulated cAMP accumulation in SK-N-MC cells overexpressing the human Histamine H3 receptor; type: functional, cell-based; details: read-out: pA2 (converted)
How it was run: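 SK-N-MC sublines stably expressing human H3 receptor plus β-galactosidase reporter driven by multiple cAMP responsive elements. Compound added to media, forskolin (5 μM final) 5 min later, then 6 h at 37 °C. Cells PBS-washed, lysed, color developed with chlorophenol red β-D-galactopyranoside, absorbance 570 nm. pA2 from Schild regression of EC50 values.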

[3] = Human plasma protein binding activity was determined; type: ADME, cell-free
How it was run: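 Human plasma protein binding measured by an outside contract laboratory.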

[4] = stabilit in human liver microsome expressed as Half life; type: ADME; details: liver microsomes
How it was run: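 Stability in human liver microsomes measured by an outside contract laboratory; reported as half-life.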

Histamine H3 receptor [5] = biological target: Histamine H3 receptor (Rattus norvegicus, UniProt Q9QYN8); assay: In vitro binding affinity for rat Histamine H3 receptor by displacing N-[3H]-methylhistamine in rat cortex membranes was determined
Histamine H3 receptor (Rattus norvegicus, UniProt Q9QYN8), sequence (Q9QYN8 whole entry): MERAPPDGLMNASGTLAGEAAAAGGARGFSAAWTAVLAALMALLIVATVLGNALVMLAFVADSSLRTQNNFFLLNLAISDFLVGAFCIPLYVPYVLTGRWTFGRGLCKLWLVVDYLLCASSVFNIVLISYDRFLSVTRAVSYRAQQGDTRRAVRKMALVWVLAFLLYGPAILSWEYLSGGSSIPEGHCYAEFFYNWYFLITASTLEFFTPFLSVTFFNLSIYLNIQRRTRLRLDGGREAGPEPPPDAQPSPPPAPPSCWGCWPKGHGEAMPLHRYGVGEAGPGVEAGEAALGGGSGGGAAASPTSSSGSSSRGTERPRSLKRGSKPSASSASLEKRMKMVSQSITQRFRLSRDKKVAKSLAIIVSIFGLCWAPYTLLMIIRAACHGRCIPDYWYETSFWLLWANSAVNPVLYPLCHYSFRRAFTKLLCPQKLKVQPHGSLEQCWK

T1 sequence (Q9Y5N1 whole entry): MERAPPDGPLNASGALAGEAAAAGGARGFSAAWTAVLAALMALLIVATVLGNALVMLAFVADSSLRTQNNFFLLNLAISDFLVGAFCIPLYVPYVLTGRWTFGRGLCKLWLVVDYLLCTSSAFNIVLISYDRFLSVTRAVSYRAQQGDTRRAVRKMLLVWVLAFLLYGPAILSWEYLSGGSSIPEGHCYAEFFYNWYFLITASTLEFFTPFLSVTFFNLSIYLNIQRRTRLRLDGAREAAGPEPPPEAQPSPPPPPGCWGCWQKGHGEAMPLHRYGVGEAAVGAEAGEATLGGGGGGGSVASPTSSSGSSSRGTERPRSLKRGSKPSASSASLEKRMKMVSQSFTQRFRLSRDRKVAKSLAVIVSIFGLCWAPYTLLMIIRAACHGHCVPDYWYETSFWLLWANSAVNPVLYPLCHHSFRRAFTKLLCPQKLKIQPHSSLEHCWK

| Ki (Histamine H3 receptor [1]) [nM] | Compound | also measured |
| --- | --- | --- |
| 1.35 | CN1CCN(Cc2ccc(OCCCN3CCCCC3)cc2)CC1 | – |
| 8.91 | c1cc(OCCN2CCCCC2)ccc1CN1CCCCC1 | Kb (Histamine H3 receptor [2]): 8.91 nM |
| 0.741 | OC1CCN(Cc2ccc(OCCCN3CCCCC3)cc2)CC1 | Kb (Histamine H3 receptor [2]): 0.229 nM |
| 50.1 | c1cc(OCCCN2CCCCC2)ccc1CC1CCCCC1 | – |
| 0.871 | c1cc(OCCCN2CCCCC2)ccc1CN1CCOCC1 | Kb (Histamine H3 receptor [2]): 0.537 nM |
| 1.51 | c1ccc(CC2CCN(Cc3ccc(OCCCN4CCCCC4)cc3)CC2)cc1 | – |
| 2.29 | c1cc(OCCCN2CCOCC2)ccc1CN1CCCCC1 | – |
| 0.955 | NC(=O)C1CCN(Cc2ccc(OCCCN3CCCCC3)cc2)CC1 | – |

The remaining lines, values behind:

| Compound | Ki (Histamine H3 receptor [1]) [nM] | also measured |
| --- | --- | --- |
| c1ccc2c(c1)CCC2NCc1ccc(OCCCN2CCCCC2)cc1 (stereo not given) | 0.832 | – |
| c1cc(OCCCC2CCCCC2)ccc1CN1CCCCC1 | 631 | – |
| CCN(CC)CCOc1ccc(CN2CCCCC2)cc1 | 50.1 | – |
| c1cc(OCCCN2CCCCC2)ccc1CNC1CCCCC1 | 0.513 | Kb (Histamine H3 receptor [2]): 0.195 nM |
| c1ccc2c(c1)CCN(Cc1ccc(OCCCN3CCCCC3)cc1)C2 | 1.7 | – |
| c1ccc(NCc2ccc(OCCCN3CCCCC3)cc2)cc1 | 8.32 | – |
| CN(C)CCOc1ccc(CN2CCCCC2)cc1 | 3.89 | Kb (Histamine H3 receptor [2]): 10.5 nM |
| CN(C)Cc1ccc(OCCCN2CCCCC2)cc1 | 0.933 | – |
| CCN(CC)CCCOc1ccc(CN2CCCCC2)cc1 | 1.23 | – |
| c1cc(OCCCN2CCCCC2)ccc1CN1CCCCC1 [JNJ-5207852] | – | Binding [3]: 54%; half-life [4]: > 24 h; Ki (Histamine H3 receptor [5]): 0.457 nM |
